Assay results as given in ChEMBL document CHEMBL1154894, “Paltolides A--C, anabaenopeptin-type peptides from the palau sponge Theonella swinhoei” (J Nat Prod, 2010).
Activity calls are given as the source filed them. The rule behind the calls is not given here. Numbered stars: 1 amine (or outer) side, 2 acyl side, 3 side chain; on linkers, the order of the positions; unused ones are H or OH. Bridge positions count the residues as written; N and C are the ends. Square brackets hold non-standard residues; d marks the D form. Peptide text beside a SMILES is read from it. X1 = O=C([C@H](Cc1c[nH]c2cc(Cl)c(O)cc12)N[*:1])[*:2]; NMeL = CN[C@@H](CC(C)C)C(=O)O; CO = O=C([*:1])[*:2]

Experiments:
TZM = test: Cytotoxicity against human TZM-bl cells assessed as cell viability up to 100 ug/ml after 72 hrs by MTT assay; assay type: functional, cell-based
Outline: (§1)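 MTT viability kit assay. Cells seeded at 2 × 10^4 per well and left to adhere 18 h. Exposed to compound for 24 h, then medium replaced or diluted 3-fold with fresh growth medium. Incubated a further 48 h before MTT read-out at A570. At least two separate experiments, each in duplicate.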

[1] = test system: Human immunodeficiency virus 1; test: Antiviral activity against HIV1 expressing SF162 envelope assessed as inhibition of viral entry in human TZM-bl cells up to 100 ug/ml after 48 hrs by luciferase reporter gene assay; assay type: functional, organism-based
Outline: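 Single-round HIV-1 neutralization in TZM-BL cells using virus pseudotyped with SF162 Envelope, under previously published conditions. At least two separate experiments, each run in duplicate.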

[2] = Cytotoxicity against african green monkey BSC1 cells assessed as cell viability up to 100 ug/ml after 72 hrs by MTT assay; assay type: cell-based; settings: chlorocebus aethiops, bsc-1, 72 h; outline: as §1
HCT-116 = test: Cytotoxicity against human HCT116 cells assessed as cell viability up to 100 ug/ml after 72 hrs by MTT assay; assay type: functional, cell-based; outline: as §1

| Structure (SMILES) | Activity (TZM) | Activity [1] | Activity [2] | Activity (HCT-116) |
| --- | --- | --- | --- | --- |
| CC(C)C[C@@H]1NC(=O)[C@H](C)NC(=O)[C@H](NC(=O)N[C@@H](CCCNC(=N)N)C(=O)O)CCCCNC(=O)[C@H](Cc2c[nH]c3cc(Cl)c(O)cc23)NC(=O)[C@H](CC(C)C)N(C)C1=O ({Arg-CO}-[dK]AL[NMeL][X1]; lactam 1-C) | inactive | inactive | Not Active | inactive |
| CC(C)C[C@@H]1NC(=O)[C@H](C)NC(=O)[C@H](NC(=O)N[C@@H](CCCNC(=N)N)C(=O)O)CCCCNC(=O)[C@H](Cc2c[nH]c3ccccc23)NC(=O)[C@H](CC(C)C)NC1=O [PALTOLIDE A] | inactive | inactive | Not Active | inactive |
| CC(C)C[C@@H]1NC(=O)[C@H](C)NC(=O)[C@H](NC(=O)N[C@@H](CCCNC(=N)N)C(=O)O)CCCCNC(=O)[C@H](Cc2c[nH]c3ccc(O)cc23)NC(=O)[C@H](CC(C)C)N(C)C1=O [PALTOLIDE B] | inactive | inactive | Not Active | inactive |
| CC(C)C[C@@H]1NC(=O)[C@H](C)NC(=O)[C@H](NC(=O)N[C@@H](CCCNC(=N)N)C(=O)O)CCCCNC(=O)[C@H](Cc2c[nH]c3cc(Br)ccc23)NC(=O)[C@H](CC(C)C)N(C)C1=O [PALTOLIDE C] | inactive | inactive | Not Active | inactive |
